Assay outcomes as filed in PubChem.
In the library only some 2.1% were active in any assay of this set; here they are far more common.
CXCR6 inh – inhibitors of human CXCR6 receptor; O00574; CHO-K1 PathHunter CXCR6 beta-arrestin, luminescence; inhibition, % at 20 µM; actives 0.36% (n = 360,000); AID 602244; in the data active means inhibition above about 34%, passing the limit was not always enough;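 further: antagonist mode with CXCL16 agonist at 10 nM final; 0% = 10 nM CXCL16 with DMSO and 100% = unstimulated wells without agonist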
CCR6 antagonist – antagonists of human CCR6 receptor; P51684; CHO-K1 CCR6 PathHunter beta-arrestin, luminescence, CCL20-stimulated; inhibition, % at 20 µM; actives 0.49% (n = 340,000);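 active means compounds whose inhibition of the agonist-driven luminescence signal at 20 µM reaches about 50%, limit read from the data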;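 further: cells stimulated with CCL20 at 14 nM final; plate controls were DMSO with CCL20 for no effect and DMSO without agonist for full effect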
Target sequence (P51684 whole entry, looked up): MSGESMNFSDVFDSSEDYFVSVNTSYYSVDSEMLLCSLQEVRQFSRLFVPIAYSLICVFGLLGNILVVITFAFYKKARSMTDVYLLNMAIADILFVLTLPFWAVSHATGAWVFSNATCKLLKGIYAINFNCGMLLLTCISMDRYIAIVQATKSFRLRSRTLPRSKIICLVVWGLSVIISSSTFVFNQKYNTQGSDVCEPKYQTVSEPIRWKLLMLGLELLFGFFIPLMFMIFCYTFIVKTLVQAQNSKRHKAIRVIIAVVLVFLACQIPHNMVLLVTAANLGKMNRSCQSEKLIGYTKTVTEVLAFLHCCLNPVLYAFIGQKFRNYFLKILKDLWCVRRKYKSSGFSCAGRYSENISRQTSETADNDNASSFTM
APJ antag – blocks the human apelin receptor APJ | CHO-K1 APJ beta-arrestin complementation, luminescence | inhibition, % at 20 µM | actives 0.32% (n = 330,000) | P35414;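 active means inhibition above about 40% at 20 µM, limit read from the data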;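 further: cells challenged with 10 nM apelin-13 agonist together with compound; plate controls were apelin-13 plus DMSO wells for no effect and DMSO wells lacking apelin-13 for full effect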
APJ ag – APJ receptor agonism | actives 0.11% (n = 330,000) | CHO-K1 APJ PathHunter beta-arrestin, luminescence; 0% DMSO wells, 100% apelin | AID 2520 | activation, % at 20 µM;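 active means activation more than six SD over the plate average, tested at 20 µM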;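 further: 0% = DMSO alone and 100% = apelin-13 at 10 nM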
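Test system: CHO-K1 APJ beta-arrestin complementation cell line | Compound: Single test compound dose, 20 µM final, 1% DMSO | Incubation: Compound 90 min 25 °C, reagent 1 h | Measured by: beta-gal luminescence | Read-out basis: APJ–arrestin association signal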
EBI2 block – blocks human EBI2 receptor beta-arrestin signaling. P32249. EBI2 beta-arrestin recruitment, luminescence, 7a,25-OHC stimulated. inhibition, % at 5 µM. actives 0.81% (n = 360,000). AID 651636; in the data active means inhibition above about 38%;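 further: enzyme fragment complementation signal reports receptor beta-arrestin coupling in cells; 0% = agonist plus DMSO wells and 100% = wells without agonist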
HTR2A ag – activates the mouse 5-HT2A serotonin receptor. CHO-K1 mHTR2A beta-arrestin complementation, luminescence; percent of 30 µM serotonin response. P35363. activation, % at 7.6 µM. actives 0.66% (n = 360,000). AID 624169;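 active means activation above a run cutoff, the mean activation of all tested compounds plus 3 SD, cut at about 14% in these data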;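 further: 0% = plate median of compound wells and 100% = 30 µM serotonin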
APJ antag confirm – APJ receptor antagonism confirmation. shares compounds with APJ antag. APJ beta-arrestin recruitment, luminescence, antagonist mode. inhibition, % at 20 µM. actives 66% (n = 950). AID 2766; in the data active means inhibition above about 50%
Active calls of the source: *; · = not tested or not shown.

SMILES | CXCR6 inh | CCR6 antagonist | APJ antag | APJ ag | EBI2 block | HTR2A ag | APJ antag confirm
O=C(COC(=O)c1cccnc1Cl)c1ccc(Cl)cc1Cl | 15 | 21 | 58* | -13 | -5 | -2 | 60*
Cc1n[nH]c(C)c1S(=O)(=O)N1CCC(C(=O)N2CCn3c2nc2ccccc23)CC1 | 52* | 73* | 66* | -12 | 34 | -1 | 100*
COCCNC(=O)C(c1ccc(C)o1)N(C(=O)c1snc(C(N)=O)c1N)c1ccc(C)cc1 (stereo unspecified) | -3 | 2 | -11 | 4 | 14 | -1 | ·
COC(=O)c1ccc2c(=O)n(CCN3CCOCC3)c(SCC(=O)Nc3ccccc3OC)nc2c1 | 5 | · | · | · | -2 | 1 | ·
CCSC1(SCC)N=C(N)C2(C#N)C(c3ccc(OC)c(OC)c3OC)C12C#N (stereo unspecified) | 39 | 58* | 51* | -4 | 21 | -1 | 72*
O=C(O)CN1CCNCCN(CC(=O)O)CCNCC1 | -22 | -6 | · | · | -8 | 3 | ·
COc1ccc(C(=O)CC(=O)C(=O)Nc2c(C)cccc2C)cc1 | 29 | 26 | -2 | 0 | 5 | -9 | ·
CSc1cccc(N=C2C(=O)Nc3ccccc32)c1 | 34 | 54* | 45* | -10 | -1 | 1 | 110*
CCCOc1ccc(C(=O)NNC(=S)NC(=O)CC)cc1 | 48* | 78* | 54* | -9 | -2 | -3 | 94*
COc1ccc(NC(=O)Nc2ccc3c(c2)C(=O)N([C@@H](C)CO)C[C@@H](C)[C@@H](CN(C)CC2CCCCC2)O3)cc1 | 14 | 8 | 17 | -2 | 3 | -3 | ·
O=[N+]([O-])c1ccc(N/N=C/c2c[nH]c3ccccc23)cc1 | 31 | 58* | 43* | -13 | 42* | -13 | 79*
O=C(CCl)c1ccc2[nH]c(=O)oc2c1 | 8 | 7 | 83* | -14 | 2 | -1 | 20
COc1ccc2c(c1)C(=O)[C@H](O)[C@@H](c1ccc(OC)c(Br)c1)O2 | · | 62* | 58* | -21 | · | · | 103*
Cc1ccc(C(=O)CNc2cc(C)ccc2C)cc1 | 32 | 73* | 43* | -16 | 21 | 1 | 118*
Clc1ccc(NCc2nnc3n2CCCCC3)cc1 | -6 | 5 | 58* | 0 | 26 | -4 | 38
O=C(CS(=O)c1ccc(C(F)(F)F)cc1[N+](=O)[O-])Oc1ccccc1 (stereo unspecified) | 4 | 13 | 15 | 16 | -11 | 2 | ·
O=C(COC(=O)/C=C/c1cccc(Br)c1)NC1CCCCC1 | -6 | 4 | -1 | -3 | 3 | -4 | ·
CCN(Cc1nc(-c2ccccc2)no1)C(=O)COc1cccc(OC)c1 | 8 | 21 | 3 | -1 | -6 | -8 | ·
O=C1NC[C@H](Cc2ccc(O)cc2)N(C[C@@H]2CCCN2C[C@H](Cc2ccccc2)N2C[C@H](Cc3ccccc3)N(CCc3ccccc3)C(=O)C2=O)C1=O | -1 | · | · | · | 2 | -4 | ·
CCOc1cc(/C=N/N=C/c2ccc(O)c(OCC)c2)ccc1O | -2 | 8 | 23 | -4 | 3 | -1 | ·
C=CCN(CC=C)Cc1c(O)ccc2c1oc(=O)c1ccccc12 | 37 | 13 | 47* | -11 | 11 | -9 | 78*
Cc1nc(N2CCC(C)CC2)c2c(C)c(C(=O)Nc3ccc(C)c(F)c3)sc2n1 | -4 | -11 | -6 | 3 | -15 | 2 | ·
O=C(/C=C/c1ccco1)Nc1ccccc1N1CCCC1 | 0 | 14 | 1 | 0 | 9 | -5 | ·
CCCNC(=O)C1(C)CCCN(C(=O)c2cc(C)n(C(C)(C)C)n2)C1 (stereo unspecified) | 2 | · | · | · | -1 | 2 | ·
Oc1ccc2ccccc2c1N=Nc1ccccn1 | 41* | 63* | 75* | -13 | 29 | -6 | 97*
SMILES | CXCR6 inh | CCR6 antagonist | APJ antag | APJ ag | EBI2 block | HTR2A ag | APJ antag confirm
O=C(CN1C(=O)C2CC=CCC2C1=O)OCC(=O)c1ccc(Cl)c([N+](=O)[O-])c1 (stereo unspecified) | 58* | 79* | 79* | -32 | 14 | 3 | 149*
O=C(C[N+]1(CC#Cc2ccccc2)CCOCC1)c1ccc(Cl)cc1 | 42* | 62* | 90* | -12 | 7 | -2 | 108*
Cc1ccc(OCC(=O)NC(=S)Nc2ccc(S(=O)(=O)Nc3cc(C)on3)cc2)c(Br)c1 | 9 | 18 | 10 | -4 | -2 | -2 | ·
COc1ccc(CCNC(=O)CCNS(=O)(=O)c2cccc3nsnc23)cc1OC | -2 | 3 | -29 | -3 | 0 | -4 | ·
CCN1C(=O)C(=Cc2cccc(OC)c2Oc2ccc([N+](=O)[O-])cc2[N+](=O)[O-])SC1=S | 42* | 60* | 50* | -7 | 14 | 1 | 71*
Cn1ccnc1Sc1cc(NCCCO)c([N+](=O)[O-])c2nonc12 | 40 | 23 | 38 | -3 | -17 | -6 | ·
Cc1ccc(Cn2ccc(NC(=O)c3cc4nc(-c5ccco5)cc(C(F)(F)F)n4n3)n2)cc1 | 10 | 5 | 5 | 2 | -1 | 0 | ·
COc1ccccc1N1CCN(S(=O)(=O)CCNC(=O)c2ccccc2Br)CC1 | -6 | -5 | 10 | 1 | 2 | -2 | ·
COc1ccc(/C=C/C(=O)OCC(=O)c2c(N)n(C)c(=O)n(C)c2=O)cc1 | 2 | 15 | -20 | -3 | 8 | 6 | ·
Cc1ccc(C(=O)Nc2ncccc2S(=O)(=O)c2ccccc2)cc1 | 0 | 8 | · | · | 1 | 6 | ·
O=[N+]([O-])c1ccc(O)c(-c2nc(-c3ccccc3)c(-c3cccs3)[nH]2)c1 | 28 | 45 | 42* | -6 | -9 | 8 | 54*
CC(=O)c1c(C)[nH]c(C(=O)OCc2cccc(Cl)c2)c1C | -8 | 12 | 14 | 0 | 1 | -5 | ·
Cc1cc(C)cc(C(=O)N2CCN(Cc3ccc4c(c3)OCO4)CC2)c1 | -4 | 8 | 10 | -2 | 5 | 8 | ·
CCCCN(C)CCNC(=O)CN1C(=O)CSc2ccc(S(=O)(=O)N3CCCCC3)cc21 | -7 | 15 | 49* | -5 | -11 | 3 | -27
N=C1/C(=C/c2ccc(-c3cccc(C(=O)O)c3)o2)C(=O)N=C2SC=C(c3ccccc3)N12 | 21 | 57* | 40* | -9 | 1 | -1 | 53*
Cn1c(=O)cc(SCC(=O)Nc2ccc3c(c2)OCO3)c2ccccc21 | -6 | 12 | 45* | 6 | -3 | 7 | -26
